Compound activity: PubChem, Broad Institute
RAD54 branch: blocks human RAD54 Holliday junction branch migration. FAM/BHQ fluorescence. Q92698. AID 602329. hit rate 0.14% among 360,000. inhibition, % at 10.4 µM;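 active means mean normalized replicate activity at least 40 and at least half of replicates scoring 40 or more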;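 further: 0% = median of neutral control wells and 100% = median of positive control wells; inhibitors cause a drop in the FAM fluorescence signal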
Target sequence (Q92698 whole entry, looked up): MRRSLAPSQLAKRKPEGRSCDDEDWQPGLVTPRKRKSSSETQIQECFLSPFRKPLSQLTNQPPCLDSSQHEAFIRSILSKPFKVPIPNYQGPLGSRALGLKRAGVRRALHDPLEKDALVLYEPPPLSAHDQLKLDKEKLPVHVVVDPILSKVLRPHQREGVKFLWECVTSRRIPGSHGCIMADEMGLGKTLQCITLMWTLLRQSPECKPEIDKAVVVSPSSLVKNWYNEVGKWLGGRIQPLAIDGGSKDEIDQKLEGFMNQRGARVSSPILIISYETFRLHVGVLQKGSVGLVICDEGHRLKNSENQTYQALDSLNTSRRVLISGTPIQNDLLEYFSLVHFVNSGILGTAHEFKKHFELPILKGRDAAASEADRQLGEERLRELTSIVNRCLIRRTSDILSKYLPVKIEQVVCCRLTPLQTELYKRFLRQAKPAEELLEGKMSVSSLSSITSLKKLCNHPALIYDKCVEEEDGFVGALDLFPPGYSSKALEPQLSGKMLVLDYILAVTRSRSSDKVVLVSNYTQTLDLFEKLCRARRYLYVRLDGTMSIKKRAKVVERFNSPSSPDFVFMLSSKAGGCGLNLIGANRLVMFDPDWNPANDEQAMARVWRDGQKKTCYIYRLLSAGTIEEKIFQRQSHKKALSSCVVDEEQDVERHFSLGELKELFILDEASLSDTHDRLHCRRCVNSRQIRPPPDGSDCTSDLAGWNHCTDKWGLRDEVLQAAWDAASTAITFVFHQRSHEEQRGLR
AF4-AF9 inh: MLL-AF4/AF9 protein interaction inhibition. hit rate 0.47% among 350,000. AlphaScreen, biotin-AF4 peptide binding to FLAG-AF9. AID 651704. P42568. inhibition, % at 10 µM;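 active means every replicate reaching a set inhibition limit, whatever the replicate mean, cut at about 25% in these data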;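 further: 0% = plate neutral control median and 100% = total signal loss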
RAD52 inh: RAD52 (human) annealing inhibition; P43351; recombinant RAD52 DNA annealing, FRET fluorescence; inhibition, % at 18.7 µM; hit rate 0.46% among 360,000; AID 651710;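 active means every replicate showing at least 50% inhibition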
dFosB act-1: activators of mouse delta FosB homodimer; purified delta FosB, TAMRA-CDK5 oligo fluorescence polarization; percent of positive-control signal above neutral wells; hit rate 0.99% among 340,000; activation, % at 25 µM;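 active means mean activation above about 17%, with every replicate also reaching it, limit read from the data, passing the limit was not always enough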
S100A4 MyoIIA: S100A4-myosin IIA interaction inhibition | P26447 | S100A4/TAMRA-MyoIIA peptide fluorescence polarization | inhibition, % at 10.7 µM | hit rate 0.14% among 360,000;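 active means mean inhibition of at least 70% across replicates, with every replicate also reaching that level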
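Test system: S100A4 monomer protein. Medium: HEPES buffer with Ca2+, pH 7.2. Reagent: fluorescent myosin IIA peptide, 5 nM. Compound dosing: single-point compound testing. Timing: 5 min between mix addition and reading. Benchmarks: DMSO neutral and TFP positive wells.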
dFosB act-2: delta FosB (mouse) homodimer activation; shares compounds with dFosB act-1; purified delta FosB, TAMRA-CDK5 oligo fluorescence polarization; normalised: neutral wells 0, positive control 100; 2,400 tested, under 10 active; activation, % at 24.9 µM;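 active means highest replicate activation at or above 34% and every replicate reaching that threshold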;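 further: higher polarization means more probe DNA bound by delta FosB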
Starred values were filed as active, the others as inactive; / = no result given; ! = not confirmed by another sample. Only some compounds are listed: those with a hit (about 1.5% of all), similar ones and a draw of the others.

SMILES | RAD54 branch | AF4-AF9 inh | RAD52 inh | dFosB act-1 | S100A4 MyoIIA | dFosB act-2
O=C(Nc1ccc(-c2nc3ccccc3[nH]2)cc1)c1ccc(N2C(=O)CCC2=O)cc1 | / | -1 | -18 | 25* | -5 | 3
c1ccc(N2CCCCC2)c(Nc2nc3ccccc3n3cnnc23)c1 | 4 | 2 | -4 | -8 | -2 | /
C[C@H](CO)N1C[C@H](C)[C@H](CN(C)Cc2ccccc2)Oc2cc(C#Cc3ccccn3)ccc2S1(=O)=O | 7 | -1 | -111 | / | 2 | /
CC1CCC(C(=O)NC(C(=O)NCCc2ccc(S(N)(=O)=O)cc2)C(C)C)CC1 (stereo unspecified) | 3 | -4 | -7 | 21* | -2 | 5
C(=N\N1CCN(Cc2ccccc2)CC1)/c1ccccc1 | / | -66 | -12 | -5 | -5 | /
CCOC(=O)c1c(C)[nH]c(C(=O)OC(C)C(=O)NC2CCCCC2C)c1C (stereo unspecified) | 0 | -1 | -24 | 49* | -19 | 4
Cc1c(C(=O)OCC(=O)NC(C)c2ccccc2)oc2ccccc12 (stereo unspecified) | 8 | -1 | -17 | 20* | -4 | 7
O=C(NNC(=O)c1ccc(NC(=O)c2ccccc2)cc1)c1ccccc1 | / | 0 | -15 | 18* | -2 | 2
C=CCNC(=O)C1CC(=O)N(c2ccc(OCC(=O)Nc3ccc(Cl)c(C(F)(F)F)c3)cc2)C1 (stereo unspecified) | -3 | / | / | 27* | / | 0
NC(N)=N/N=C/c1ccccc1 | / | / | / | -3 | / | /
N=C1C(c2nc3ccccc3s2)=C(O)CN1NC(=O)c1c[nH]c2ccccc12 | / | -1 | -1 | 27* | -21 | -2
C[C@@H]1CN([C@H](C)CO)C(=O)c2cccc(NS(=O)(=O)c3cccs3)c2O[C@H]1CN(C)S(=O)(=O)c1ccc(Cl)cc1 | 7 | -1 | -4 | / | -2 | /
COc1ccc(NC(=O)N(C)C[C@H]2Oc3c(NC(=O)C4CCOCC4)cccc3C(=O)N([C@@H](C)CO)C[C@H]2C)cc1 | -5 | -1 | -1 | / | 2 | /
CS(=O)(=O)c1ccc(OCCCN2CCC(C(O)(c3ccccc3)c3ccccc3)CC2)cc1 | / | / | 2 | / | 0 | /
O=C(c1cnccn1)N1CC(=O)N2[C@H](C1)[C@@H](c1ccc(-c3cccc(F)c3)cc1)[C@@H]2CO | / | -1 | 19 | / | 6 | /
O=C(Nc1cccnc1Cl)c1cc(-c2cccc(O)c2)on1 | -1 | -5 | -7 | 55* | -1 | 8
COc1ccc(/C=N/NC(=O)c2cc3c(ccc4ccccc43)o2)cc1OC | -4 | 0 | -11 | 77* | -1 | 5
COCCNc1nc(SC)nc2sc3c(c12)CCN(C)C3 | 10 | -1 | 10 | -5 | -10 | /
Cc1ccc(CNC(=O)c2nnn(CC(=O)Nc3cccc(C)c3C)c2N)cc1 | 6 | 1 | -6 | 66* | -2 | -1
Cc1ccccc1OCc1nnc(SCC(=O)Nc2ccc3nc(SCC(=O)Nc4ccccc4)sc3c2)n1C | / | / | / | 20* | / | 2
C[C@H]1CN([C@@H](C)CO)S(=O)(=O)c2ccc(C3=CCCCC3)cc2O[C@H]1CN(C)Cc1ccncc1 | -6 | 14 | 0 | / | 6 | /
O=C(NCc1csc2ccc(Cl)cc12)Nc1cccc2ccccc12 | / | -8 | 1 | 44* | 2 | 2
Nc1nonc1-n1nnc(C(=O)N/N=C/c2ccc(Br)cc2)c1-c1ccc2c(c1)OCO2 | 1 | -6 | 4 | 21* | 0 | 4
O=C(Nc1ccc(-c2noc(CCc3ccccc3)n2)cc1)c1cccnc1 | 9 | / | / | -6 | / | /
Cc1ccccc1Nc1nc(N)c2ccccc2n1 | -8 | 9 | 4 | -3 | 34 | /
SMILES | RAD54 branch | AF4-AF9 inh | RAD52 inh | dFosB act-1 | S100A4 MyoIIA | dFosB act-2
COc1ccc(NC(=O)N(C)C[C@@H]2OCCCC[C@@H](C)Oc3ccc(NC(=O)NC4CCCCC4)cc3C(=O)N([C@H](C)CO)C[C@H]2C)cc1 | -5 | 1 | -4 | / | 14 | /
Cc1ccc(NC(=O)CCC(=O)NNC(=O)COc2cccc3ccccc23)c(C)c1 | -5 | -11 | -17 | 33* | 0 | 5
C[C@H]1CN([C@@H](C)CO)C(=O)c2c(c3ccccc3n2C)-c2ccccc2CO[C@@H]1CN(C)C(=O)CCC(F)(F)F | 1 | -1 | 12 | / | -10 | /
CSc1ccc(CNc2nc3ccccc3n3cnnc23)cc1 | / | -18 | -14 | 26* | 2 | 4
Cc1cc(C)c(S(=O)(=O)N2CCN(C(=O)c3cc4ccccc4o3)CC2)c(C)c1 | 0 | -1 | -6 | -1 | -3 | /
CN1CCN(CCCNC(=O)C2CCN(c3nnc(-n4cccc4)s3)CC2)CC1 | 3 | / | / | 1 | / | /
O=C(C[C@@H]1C[C@@H]2c3cc(NC(=O)CC4CC4)ccc3O[C@@H]2[C@H](CO)O1)NCc1cccnc1 | 7 | 0 | 0 | / | 4 | /
O=C(N/N=C/c1ccc2c(c1)OCO2)c1ccc(NC(=O)c2ccc(F)cc2)cc1 | 7 | 6 | -7 | 103* | 9 | -1
COc1ccc(/C=N\NC(=O)c2ccc(-c3ccccc3)cc2)cc1COC(C)=O | -8 | -7 | -4 | 34* | -2 | -5
C[C@@H]1CN([C@@H](C)CO)C(=O)Cc2cc(NC(=O)Nc3ccc(F)cc3)ccc2O[C@H]1CN(C)Cc1ccc(Oc2ccccc2)cc1 | 0 | 0 | -15 | / | 0 | /
Cc1cccc2sc(N(CCCN(C)C)C(=O)c3sc4ccccc4c3Cl)nc12 | 4 | / | / | -38 | / | /
Cc1ccc(-n2ncc3c(=O)[nH]c(SCC(=O)N4CC(=O)Nc5ccccc54)nc32)cc1 | 2 | -1 | -12 | -9 | 0 | /
CCC(=O)N1CC2(CCN(C(=O)c3cccnc3)CC2)c2c([nH]c3cc(OC)ccc23)[C@@H]1CO | / | 0 | -2 | / | -6 | /
COc1ccc2c3c(n(C)c2c1)[C@@H](CO)N(C(=O)C1CC1)CC31CCN(C(=O)Nc2cccc(F)c2)CC1 | / | 8 | 20 | / | 1 | /
C[C@H]1CN([C@@H](C)CO)C(=O)c2cccc(NC(=O)Nc3ccc(C(F)(F)F)cc3)c2O[C@@H]1CN(C)S(=O)(=O)c1ccccc1 | 3 | -10 | -11 | 29* | -1 | 4
COc1cc(/C=N/NC(=O)c2ccncc2)ccc1OCCN1CCCCC1 | / | / | / | -8 | / | /
CCn1c(SCC(=O)Nc2ccc(C(C)=O)cc2)nc2c([nH]c3ccccc32)c1=O | 3 | -6 | -10 | 33* | -2 | 3
CCCn1nc(C(=O)Nc2ccc(S(=O)(=O)Nc3nccs3)cc2)c2ccccc2c1=O | -14 | / | / | -7 | / | /
C[C@@H]1CN([C@@H](C)CO)C(=O)c2cc(NC(=O)Nc3ccccc3)ccc2O[C@@H]1CN(C)S(=O)(=O)c1cn(C)cn1 | -2 | -1 | 2 | / | -13 | /
COc1ccc(-c2nnc(SCC(=O)c3cc(C)n(Cc4cccs4)c3C)o2)cc1 | 6 | / | / | 43* | / | 3
COc1cc2c(cc1OC)C(c1ccc(-c3ccc(Cl)cc3Cl)o1)=NCC2 | -18 | / | / | 34* | / | -30
CCc1cccc(NC(=O)CC2Oc3ccccc3NC2=O)c1 (stereo unspecified) | -1 | -1 | -3 | 21* | 1 | 0
Fc1cccc(-c2ccc(C3[C@@H]4CN(Cc5cccnc5)C[C@H]3N4)cc2)c1 (stereo partly specified) | / | 8 | 55*! | / | -1 | /
CCCNC(=O)C[C@H]1CC[C@@H]2[C@@H](COc3ccc(NC(=O)Nc4ccccc4)cc3C(=O)N2C)O1 | -2 | / | / | / | / | /
